In PubChem BioAssay:
The source made the active and inactive calls.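 Rule for the calls: active = potentiation averaged over duplicate wells exceeding buffer-only control mean by more than 3 SD; inactive = the rest.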

These compounds were tested against Potassium voltage-gated channel subfamily KQT member 1 (Homo sapiens) (UniProt P51787) (assay: KCNQ1 potassium channel potentiators, confirmation, FluxOR thallium flux, CHO cells, duplicates (AID 493007;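 for outcome: cells depolarized by a potassium plus thallium sulfate stimulus after compound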;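 for potentiation: 0% = buffer-only wells and 100% = R-L3 activator control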)). Settings: KCNQ1 cell line, FluxOR thallium flux fluorescence, at 10 µM; stronger effect = higher value, % of reference activator effect, buffer zero.
Chain of Potassium voltage-gated channel subfamily KQT member 1 (Homo sapiens) (P51787 whole entry, looked up): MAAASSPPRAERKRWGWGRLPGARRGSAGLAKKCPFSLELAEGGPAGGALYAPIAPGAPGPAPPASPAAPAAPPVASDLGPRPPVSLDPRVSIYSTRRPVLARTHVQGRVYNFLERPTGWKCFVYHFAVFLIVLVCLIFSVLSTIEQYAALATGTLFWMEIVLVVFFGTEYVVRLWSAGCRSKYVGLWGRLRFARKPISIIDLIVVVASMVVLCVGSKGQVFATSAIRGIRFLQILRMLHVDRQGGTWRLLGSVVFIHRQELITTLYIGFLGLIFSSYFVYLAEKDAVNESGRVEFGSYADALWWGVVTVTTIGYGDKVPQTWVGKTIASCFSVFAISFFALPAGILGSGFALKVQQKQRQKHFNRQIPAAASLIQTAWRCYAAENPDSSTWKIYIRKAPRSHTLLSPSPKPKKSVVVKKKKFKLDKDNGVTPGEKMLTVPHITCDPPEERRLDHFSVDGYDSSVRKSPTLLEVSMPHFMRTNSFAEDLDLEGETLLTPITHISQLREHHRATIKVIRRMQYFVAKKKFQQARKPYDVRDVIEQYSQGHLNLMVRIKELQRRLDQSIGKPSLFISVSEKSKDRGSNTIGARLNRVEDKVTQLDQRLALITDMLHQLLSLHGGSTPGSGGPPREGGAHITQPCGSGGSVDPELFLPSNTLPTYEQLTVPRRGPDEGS
In short: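 material = CHO cells stably expressing the KCNQ1 potassium channel | repeats = duplicate wells per compound | measure = percent activation between buffer and R-L3 responses | signal = FluxOR thallium-flux fluorescence, kinetic read | schedule = FluxOR dye loading 90 min, compound exposure 20 min, room temperature | control set = buffer and R-L3 controls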

potentiation, active:
Cc1ccc(-c2csc(=S)[nH]2)cc1 189%
Cc1sc2ncnc(SCC(=O)c3ccc(O)cc3O)c2c1C 20.5%
Oc1ccc(N=Nc2ccc3c(c2)OCCO3)c2ncccc12 116%
Cc1cc(Cl)ccc1OCc1n[nH]c(=S)n1C1CCCCC1 129%
Cc1cccc(C(=O)NC(=S)N(C)C2CCCCC2)c1 72.5%
CN(C)C(=S)NC(=O)c1cccc(Cl)c1 19%
CC(C)N(Cc1ccccc1)C(=S)NC(=O)C1(C)CC1(Cl)Cl (stereo not given) 138%
CC(C)(C)NC(=O)C(=O)NNC(=O)C12CC3CC(CC(C3)C1)C2 40%
S=c1nc(C2CCCCC2)n(-c2ccccc2)[nH]1 117%
Cc1ccc(NC(=S)NC(=O)c2cncc(Br)c2)cc1Cl 246%
O=C(NC(=S)NCc1ccccc1)c1cccs1 81%
COc1cc(CN2CCC(C)CC2)ccc1OCc1ccccc1 90%
Cc1ccc(C(=O)Nc2nc(-c3ccccc3)c(-c3ccccc3)o2)cc1 92.5%
Cc1ccc(NC(=O)C(=O)NNC(=O)c2ccccc2C)cc1Cl 112%

outcome, inactive:
Fc1ccccc1C(c1nnnn1C1CCCC1)N1CCN(Cc2ccccc2)CC1 (stereo not given)
CCC1(c2ccccc2)NC(=O)N(CC(=O)Nc2ccccc2C(=O)N2CCCCC2)C1=O (stereo not given)
CCC(/C=N/NC(=O)C1COc2ccccc2O1)CC (stereo not given)
COc1cccc(C2=NOC(C(=O)NCc3ccccc3)C2)c1 (stereo not given)
COc1ccccc1CNC(=O)c1oc2ccc(S(=O)(=O)N3CCOCC3)cc2c1C
O=C(O)CSc1cc(NS(=O)(=O)c2ccc(Br)cc2)c2ccccc2c1O
Cc1ccc(-c2ccc(C3C(C#N)=C(N)Oc4n[nH]c(C)c43)o2)cc1 (stereo not given)
C(=N\NC(=Nc1ccccc1)c1ccccn1)/c1ccccn1
COc1cnc(-c2ccccn2)nc1Oc1ccccc1Cl
Cc1cc(NC(=O)CSc2cn(CCNC(=O)c3ccc(F)cc3)c3ccccc23)no1
CCCc1c(C)[nH]c2ccc(NC(C)=O)cc2c1=O
Cc1cc2n(n1)SC(Nc1ccc(F)c(Cl)c1)N2 (stereo not given)
C=C[C@@]1(C)CC(=O)[C@]2(O)[C@@]3(C)[C@@H](O)CCC(C)(C)[C@@H]3[C@H](OC(C)=O)[C@H](O)[C@@]2(C)O1
CCOC(=O)Cn1c2ccccc2c2nc3ccccc3nc21
O=C(c1ccco1)N1CCN=C1SCc1ccc(F)cc1
CCOC(=O)c1ccc(Oc2nc(NC(C)(C)C)nc(N(C)C)n2)cc1
COc1ccc(OCC(=O)N2CCCC2=O)c([N+](=O)[O-])c1
CCOC(=O)c1c(-c2ccccc2)oc2ccc(O)c(CN3CCN(C)CC3)c12
Cc1ccc(NC(=O)CCS(=O)(=O)c2cccc3nonc23)c(Br)c1
COc1ccccc1N1C(=NC(=O)C(C)Oc2ccccc2)SC2CS(=O)(=O)CC21 (stereo not given)
CCCCN1C=CC(=C2C(=O)c3ccccc3C2=O)C=C1
O=C(NCc1ccccc1)c1onc(CSc2ccc(F)cc2)c1C(=O)NCCCN1CCOCC1
COc1ccc(CNC(=O)CNC(C)c2ccc(F)cc2)cc1 (stereo not given)
Cc1cc(N=Cc2cc(Br)ccc2O)no1
Cn1nc(SCC(=O)O)sc1=S
COc1cccc(/C=N/NC(=O)C(C)n2nc(C)c([N+](=O)[O-])c2C)c1O (stereo not given)
